B1: tRNA (parent)
chain: GUUCCGUUGGCGUAAUGGUAACGCGUCUCCCUCCUAAGGAGAAGACUGCGGGUUCGAGUCCCGUACGGAACG

This sample holds only a part of the variants without activity.

The variants in this series derive from B1. As to the kind of experiment: yeast fitness relative to wild type (ratio to wild type); higher = fitter; tRNA-Arg(CCU), competitive growth, 37 C, YPD. Put shortly:
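Variants of the tRNA-Arg(CCU) gene, chemically synthesised with a 3% per-site mutation rate at 69 sites, were placed at the native genomic locus in Saccharomyces cerevisiae. The pooled strains were competed in YPD at 37°C for 24 hours in six parallel replicates. Gene amplicons from the start population and from each end population were read by 100-nucleotide paired-end sequencing. Darwinian fitness relative to wild type came from changes in genotype frequencies; genotypes needed ≥ 100 starting reads, and estimates < 0.5 were set to 0.5.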
In the case of G17A U59A C66U, the yeast fitness is ≤ 0.5. Consider U2A A21C C31G A43C, for which the yeast fitness is ≤ 0.5. Take C22U C27G A40G A42G: the yeast fitness was ≤ 0.5. For C5U U13G C27U C29A A36U A40C G52C, the yeast fitness is ≤ 0.5. As to C4A C5U C22G G44C, the yeast fitness is ≤ 0.5. The result for C11A A20U reads 0.681; that for A14C U19A A45C A65G, ≤ 0.5. The result for G23A A65G reads 0.907; that for C11A G58A G68U, ≤ 0.5; that for U3A A40G C49U, 0.54. Consider C62A G68C, for which the yeast fitness amounted to 0.875.

Turning to G6C A15U U26A A57C, the yeast fitness worked out at 0.707. Consider C5G U53C, for which the yeast fitness was 0.866. Take A14G C30A G50A G51A A69G: the yeast fitness is ≤ 0.5. The result for A20G G25C C49U reads 0.76. G25A C29U C31G: the yeast fitness was ≤ 0.5. C33A C46A G58A A70G: the yeast fitness is ≤ 0.5. Take C5G G9C C30G: the yeast fitness was ≤ 0.5. The result for C4U C11U G25C G41A G58C reads ≤ 0.5; that for C4G A14C U47C, ≤ 0.5. The result for U19A A36G A42C C66A reads ≤ 0.5. Regarding U13A U19A, the yeast fitness came out at 0.828. In the case of C4U A14U G39A C49G, the yeast fitness is ≤ 0.5. The result for C11U G17C A45G reads 0.586; that for G9A G56C C61U, 0.603; that for C5U G17A A36U U47A, ≤ 0.5. With C24A C31U A36G A37G G48A U53G, the yeast fitness is 0.653. The result for G25A C31U A70C reads 0.731; that for G6A G44A C46A, ≤ 0.5; that for G12A A14C C34G C55U, ≤ 0.5. For U3G C27G U35C, the yeast fitness was ≤ 0.5. Take C4A A14G A15G G56C: the yeast fitness is ≤ 0.5. The result for C22A G23C C34U A36G A40U reads 0.548; that for U7A G9C G17C C49U C62G, ≤ 0.5.

As to A15U C34A A40U G52A G68A, the yeast fitness was ≤ 0.5. As to U7A C27A C29G C30G U47A A70G, the yeast fitness is ≤ 0.5.

As to A45C G51A, the yeast fitness came out at 0.919. Turning to A57G C66G, the yeast fitness turned out to be 0.783.

A21U G23A A42C U59G A69C: the yeast fitness was ≤ 0.5. Regarding U19C U64C, the yeast fitness stood at 0.893.

Take U3A C61G: the yeast fitness turned out to be 0.767. As for C27A A57G, the yeast fitness is 0.787. Take C5G U28G: the yeast fitness was determined as 0.699. The result for G12C C22U U54C A65U reads 0.531.

Consider A15G G44C C61U, for which the yeast fitness was found to be 0.607. C5U A43U G48A C61G A70C: the yeast fitness was ≤ 0.5. For the variant C30U G48C, the yeast fitness is 0.872. In the case of G12A U13A A14G G38C, the yeast fitness was ≤ 0.5. The result for G10C C33G A36C U64A A65C reads ≤ 0.5; that for U13A U19G C49U, 0.625.

Consider U2C A40U U54A, for which the yeast fitness was ≤ 0.5.

G6C C24U G38C A40G A65G: the yeast fitness is ≤ 0.5. On to C27A G41C A43C, for which the yeast fitness was determined as 0.504.

On to C30G U59C, for which the yeast fitness was determined as 0.537. As for U2C U8C G23C C31G C33U A42G G52C G58C, the yeast fitness was ≤ 0.5. As to U2C A43U U47C, the yeast fitness was determined as 0.749. The result for C4U C5G A15U C22G C30U U53G G58A U59A reads 0.603. C22U G52A C60G: the yeast fitness stood at 0.503.

As to C34U C49A A69C, the yeast fitness is ≤ 0.5. The result for G23A U54C reads 0.533. With U13A C22U A57U, the yeast fitness is ≤ 0.5. As for G18C U26A C55G, the yeast fitness is ≤ 0.5. The result for U3C C11A C31A G68C reads 0.582. In the case of C5G G6C C33A A40U A70C, the yeast fitness is ≤ 0.5. On to C24U C27A C30U G63U, for which the yeast fitness was ≤ 0.5. As for A21C C31A C33G C46A, the yeast fitness is ≤ 0.5.

For the variant U7G G23C C30G A36U C61U, the yeast fitness was ≤ 0.5. With C22G C27G A45U A57G A70G, the yeast fitness turned out to be 0.595. For the variant C11U A43C G56A, the yeast fitness was 0.692. The result for G10A C29U G44C reads ≤ 0.5. The result for U13C C60U reads 0.725; that for G12A A37G A65G A69C, ≤ 0.5. The result for U13A C31G C34A reads 0.624; that for A42G A45U C66U, 0.684; that for A37G C66U, 0.828. For U13C C49G G50C A65U, the yeast fitness was ≤ 0.5.

For C27U C30U A40U G48C G63A, the yeast fitness came out at 0.535.

Take C11G A42G A45U: the yeast fitness was ≤ 0.5. On to A42G G48A G68C A70U, for which the yeast fitness was ≤ 0.5. With C5U A14G A36G G68C, the yeast fitness is ≤ 0.5. As for G17A G51C, the yeast fitness turned out to be 0.543. As for U8C U13G C22U C49A A69C, the yeast fitness is ≤ 0.5.

Turning to G58C A65G, the yeast fitness worked out at 0.933.

As to C4G U7C C24U A65G, the yeast fitness amounted to 0.857.

Turning to A15U C22A G23A C24A C46A, the yeast fitness is ≤ 0.5. C31A G58C: the yeast fitness is 0.894.

Consider U3G A36C A45C G58A G68C A70U, for which the yeast fitness is ≤ 0.5.

For the variant G25A A37U, the yeast fitness is 0.652. C24G C55A A65U: the yeast fitness is ≤ 0.5. Turning to A20G A42U, the yeast fitness is 0.982. As to C24U G58A A65C, the yeast fitness stood at 0.707. As to G12A G48C G68C A70U, the yeast fitness was ≤ 0.5. The result for C11G A45U G50A G63A U64A reads 0.668.

Turning to C11U G17C, the yeast fitness worked out at 0.768. In the case of U32C A42U G58C, the yeast fitness amounted to 0.623. On to C22G C29A A43C C60G, for which the yeast fitness is ≤ 0.5. With C5A U19A C66U, the yeast fitness stood at 0.66. The result for C5U C31G G56C reads 0.527. The result for U19G C30A A45U G56A G58C A69U reads ≤ 0.5; that for C22U U32C C46U U54G A70U, 0.655; that for C11A C27U C46G, 0.524. Regarding U26A A45C, the yeast fitness was 0.698. With C30A U32A A57C, the yeast fitness was ≤ 0.5. C22G C34G: the yeast fitness was found to be 0.612. U7G C22U U26C U64G G67C: the yeast fitness was ≤ 0.5. In the case of C11U A20U A65C, the yeast fitness is ≤ 0.5.

As to C24U U28G C33G C34U A36G A40G, the yeast fitness turned out to be 0.596.

G17A G56A: the yeast fitness turned out to be 0.878. Turning to U28G G38C A43G U59C C60G, the yeast fitness is ≤ 0.5. The result for G18A reads 0.76; that for U13C C22G C27A G51C A70U, ≤ 0.5. Take C34A C46U C61G: the yeast fitness is ≤ 0.5. On to A40G G52A U53A C66U, for which the yeast fitness is ≤ 0.5. The result for C5G U16C C33U C66A reads ≤ 0.5. Regarding U2C G18C G25C C30A G63C, the yeast fitness was ≤ 0.5.

Take A36G G44U: the yeast fitness is 0.711. The result for U13A C30U G58C reads ≤ 0.5. As to A15C G41C C46A, the yeast fitness is ≤ 0.5. The result for G17C C34G A37C C62A reads 0.561. On to G25C C31U U53C, for which the yeast fitness stood at 0.633. With G6A G10A G18A C27G A37G G38A, the yeast fitness is ≤ 0.5.

For C4U A42C G51C A65G, the yeast fitness is 0.508. The result for U19A A45C reads 0.726; that for A14U A42U C61U C66U, ≤ 0.5.

For the variant C5U C11U A21C C24U U26C U28A C31G C49G, the yeast fitness was ≤ 0.5. As for A14G G23C, the yeast fitness is 0.692. Consider G12A G23C C30G A37U C62U A65U, for which the yeast fitness is ≤ 0.5. G6C G12A A21G: the yeast fitness was determined as 0.552. In the case of C11G C24U C49A, the yeast fitness is 0.547.

As for U7G A14G, the yeast fitness came to 0.911. A20C G23A A70U: the yeast fitness was 0.551. For the variant U13A C30U U47A U59A C60U C62G C66U, the yeast fitness came out at 0.55. The result for G51A G68C reads 0.671.

Take U8C A20C C22A C24U: the yeast fitness was ≤ 0.5.

As for G25C A45U C60A, the yeast fitness was ≤ 0.5. Regarding U19G A37G A57G A70U, the yeast fitness was ≤ 0.5. As for C5G G25A A42C G68U, the yeast fitness was ≤ 0.5.

With U3C A15U C34U A43G G68A A69U, the yeast fitness was ≤ 0.5. On to C29G G44A U64G, for which the yeast fitness is ≤ 0.5. With C22U A45C, the yeast fitness came to 0.75.

Take C27A A40C C46A: the yeast fitness amounted to 0.597.

For the variant U2A A20G C31A A43U C61A, the yeast fitness was ≤ 0.5. With U19G A20C U26C U28C, the yeast fitness was ≤ 0.5. On to A20U C22G G23A A43U G48A, for which the yeast fitness was ≤ 0.5. C29A C60A C66G: the yeast fitness was ≤ 0.5. With U16G G44C C62A, the yeast fitness was determined as 0.875. For the variant U8A C24U, the yeast fitness is 0.834. In the case of C5G A42G U54A, the yeast fitness turned out to be 0.639. As to C4G C11A C30G C60A, the yeast fitness is ≤ 0.5. As for C24U A37G A43G A70U, the yeast fitness was ≤ 0.5. The result for A15C G17A G38C U59C reads 0.569. Take C46A C61G A70U: the yeast fitness was determined as 0.525. Take A21G U47C A65C: the yeast fitness turned out to be 0.63.

With U2C C27A G41A C49A U53C U54C U64C, the yeast fitness is ≤ 0.5.

In the case of U3G G39A A40G, the yeast fitness was ≤ 0.5. Consider U53G G56C C60A, for which the yeast fitness was ≤ 0.5. With U8C A14G C27U U32A, the yeast fitness was ≤ 0.5. Consider C24A C29G A69G, for which the yeast fitness was ≤ 0.5. Turning to C11U A45U U53C, the yeast fitness was 0.66. Consider A20G C27A, for which the yeast fitness was determined as 0.933.

Take C24G G25C A45G: the yeast fitness was 0.512. Regarding U2A G12C G23C, the yeast fitness is ≤ 0.5. C11G G41A U47A C49U U59C G67C A70U: the yeast fitness was ≤ 0.5. Consider U8G G38A A69U, for which the yeast fitness stood at 0.507. As for A20U C34U A40U, the yeast fitness is ≤ 0.5. In the case of G9C G17C G18C C62U A69G, the yeast fitness amounted to 0.629. As to U3G A43G U47A C49A, the yeast fitness was 0.535.

The record behind these values is the RNAGym collection of RNA variant scans (doi:10.1126/science.aae0568).
